Results of several laboratories.
Compare with care: the assays were run in different laboratories.
Target: Acetylcholinesterase (ACHE, Homo sapiens, UniProt P22303)
Effect on: enzyme activity
Mode: inhibitor

Structure (SMILES)	test	IC50 [nM]
CC(C)c1cc2c(c(O)c1O)[C@@]1(C(=O)O)CCCC(C)(C)[C@@H]1CC2		0.78
COc1cc(-c2nc3ccccc3s2)cc2c1OCC(=O)N2CC(=O)N[C@@H](CC(C)C)C(=O)O	Ellman	> 265000
O=c1cc(CSc2ccc(N=Cc3cccc(Br)c3)cc2)occ1O	Ellman	5580
CCc1cccc(C)c1NC(=O)CSc1nnc(COc2ccc3ccccc3c2)n1-c1ccccc1	Ellman	1420
COc1cc(-c2nc3ccccc3s2)cc2c1OCC(=O)N2CC(=O)N[C@H](C(=O)O)C(C)C	Ellman	> 273000
CC(C)c1cc2c(c(O)c1O)[C@@]13CCCC(C)(C)[C@@H]1C[C@@H]2OC3=O		0.81
O=C(CSc1nnc(COc2ccc3ccccc3c2)n1-c1ccccc1)Nc1ccccc1	Ellman	1870
O=c1cc(CSc2ccc(N=Cc3ccc([N+](=O)[O-])cc3)cc2)occ1O	Ellman	8380
CC[C@H](C)[C@@H](NC(=O)COc1c(NC(C)=O)cc(-c2nc3ccccc3s2)cc1OC)C(=O)O	Ellman	> 264000
Cc1ccc(NC(=O)CSc2nnc(COc3ccc4ccccc4c3)n2-c2ccccc2)cc1C	Ellman	778
CC[C@@H](C)[C@H](NC(=O)CN1C(=O)COc2c(OC)cc(-c3nc4ccccc4s3)cc21)C(=O)O	Ellman	> 265000
O=c1cc(CSc2ccc(N=Cc3ccc(O)cc3)cc2)occ1O	Ellman	5060
COc1cc(-c2nc3ccccc3s2)cc(NC(C)=O)c1OCC(=O)N[C@@H](C)C(=O)O	Ellman	> 289000
O=c1cc(CSc2ccc(N=Cc3ccc(Br)cc3)cc2)occ1O	Ellman	570
Cc1cc(C)cc(NC(=O)CSc2nnc(COc3ccc4ccccc4c3)n2-c2ccccc2)c1	Ellman	1120
